ERAP1 inh – inhibitors of human ERAP1 aminopeptidase; inhibition, % at 10.7 µM; Q9NZ08; actives 0.15% (n = 340,000); recombinant ERAP1, Leu-AMC fluorescence, 60 min;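 active = mean replicate inhibition of at least 30%, or all replicates individually reaching that 30% level; inactive = mean below 30% and not every replicate reaching it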;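 also: 0% = neutral control wells and 100% = L-leucinethiol positive control wells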
rRNA inh HTS – inhibits bacterial ribosomal RNA function over humanized ribosomes. E. coli WT GFP vs humanized-ribosome RFP mutants, fluorescence, 24 h; stronger effect = lower value; DMSO median 0, no signal -100. GFP signal change (wild-type ribosome), % (no concentration beside the values). actives 1.6% (n = 350,000);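 active = significant combined selectivity score with lowered wild-type GFP, culture density cut under 30%, mutant RFP and density less affected; inactive = any of these conditions unmet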
F508del corr – correctors of CFTR F508del function in bronchial epithelial cells. CFBE cells, YFP halide quenching; stimulated with forskolin plus potentiator P3; % fluorescence drop versus neutral controls. activity (quench increase), % at 7.58 µM. actives 0.36% (n = 350,000);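 active = mean added fluorescence quench of at least 8% versus neutral control, with both replicates also reaching 8%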;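 also: cells transiently co-express mutant CFTR-F508del with the halide-sensitive YFP; corrector assay measuring rescue of mutant channel to the surface after 24 h compound exposure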
SIRT5 block – blocks human SIRT5 desuccinylation of peptide. Q9NXA8. Purified SirT5, succinyl-peptide AMC, trypsin-coupled fluorescence. inhibition, % at 15 µM. actives 1.1% (n = 330,000). AID 652115; in the data active = inhibition above about 15%
Target sequence (Q9NXA8 whole entry, looked up): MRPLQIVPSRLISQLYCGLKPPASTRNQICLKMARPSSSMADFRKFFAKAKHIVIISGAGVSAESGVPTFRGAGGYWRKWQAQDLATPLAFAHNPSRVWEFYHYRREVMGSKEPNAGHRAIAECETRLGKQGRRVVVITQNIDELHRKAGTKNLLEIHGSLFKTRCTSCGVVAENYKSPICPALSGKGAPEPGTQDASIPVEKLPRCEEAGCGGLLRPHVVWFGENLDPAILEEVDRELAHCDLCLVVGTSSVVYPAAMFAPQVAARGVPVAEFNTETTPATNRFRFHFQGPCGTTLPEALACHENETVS
S100A4 MyoIIA – S100A4-myosin IIA interaction inhibition; P26447; inhibition, % at 10.7 µM; AID 652163; actives 0.14% (n = 360,000); S100A4/TAMRA-MyoIIA peptide fluorescence polarization;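 active = mean inhibition of at least 70% across replicates, with every replicate also reaching that level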
Target sequence (P26447 whole entry, looked up): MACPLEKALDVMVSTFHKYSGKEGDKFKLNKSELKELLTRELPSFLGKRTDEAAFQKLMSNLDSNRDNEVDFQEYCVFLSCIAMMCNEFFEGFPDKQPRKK
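Compound dosing: one dose per compound; test system: human S100A4 monomer with TAMRA-labelled myosin IIA peptide; probe or stimulus: TAMRA-labelled myosin IIA heavy-chain peptide probe, 5 nM; medium: HEPES buffer with Ca2+, pH 7.2; schedule: 5 min incubation before reading; benchmarks: neutral control DMSO, positive control TFP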
Active calls of the source: *; nt = not tested or not shown. The list is not random: actives were taken first. Their share in the collection is about 3.1%.

SMILES	ERAP1 inh	rRNA inh HTS	F508del corr	SIRT5 block	S100A4 MyoIIA
Cc1ccc2c(CN3CCN(Cc4ccccc4)CC3)cc(=O)oc2c1C	-4	-1	1	-10	-1
NC(=O)/C(=C/c1ccco1)C(N)=S	2	11	3	17*	-3
Cc1cc(C)c(C(=O)COC(=O)CNC(=O)c2ccccc2C)c(C)c1	0	-7	-3	1	111*
CSCC[C@H](NC(=O)N1CCn2c1nc1ccccc12)C(=O)N1CCCCC1	-1	-17*	0	-2	26
COc1cc(C)c(NC(=S)Nc2ccc(Cl)c(Cl)c2)cc1OC	6	-28*	nt	-1	-2
C[C@@H]1CN([C@H](C)CO)C(=O)Cc2cc(NC(=O)Nc3ccccc3)ccc2O[C@@H]1CN(C)Cc1ccc(C(=O)Nc2ccccc2N)cc1	nt	3	nt	nt	nt
CCC(=O)N1CC2(CN(C(=O)Nc3ccc(F)cc3)C2)c2c([nH]c3cc(OC)ccc23)[C@@H]1CO	4	-1	-2	4	-3
COc1ccc([Si](C)(C)[C@H]2[C@H](CCO)O[C@@]3(C(=O)N(Cc4ccccc4)c4ccc(NC(C)=O)cc43)[C@@H]2C)cc1	-1	nt	3	3	6
COc1ccc(C(=O)NCC(=O)N2CC=C(c3ccccc3)CC2)cc1OC	1	-14	2	-4	-2
O=[N+]([O-])c1cc(Cl)c2cccnc2c1O	3	-57	-1	17*	-3
C[C@@H]1CCCCO[C@@H](CN(C)Cc2ccc(C(=O)O)cc2)[C@H](C)CN([C@H](C)CO)C(=O)c2cc(NC(=O)CCCN(C)C)ccc2O1	-4	2	-2	-5	130*
O=C(CNC(=O)c1cccc(F)c1)N/N=C/c1ccc(O)c([N+](=O)[O-])c1	3	11	nt	-1	1
C[C@H](CO)N1C[C@H](C)[C@@H](CN(C)Cc2ccc3c(c2)OCO3)Oc2ccc(NS(=O)(=O)c3cn(C)cn3)cc2CC1=O	nt	2	1	nt	nt
O=C(C[C@@H]1C[C@@H]2c3cc(NC(=O)C4CCOCC4)ccc3O[C@@H]2[C@@H](CO)O1)NCc1cc(F)ccc1F	1	4	-1	-5	-13
C=CCOc1ccc(CN(C)CC(=O)Nc2ccccc2[N+](=O)[O-])cc1	-2	-24*	-1	1	-1
CN(C)C(=O)c1cccc(-c2ccc([C@@H]3[C@@H](C#N)N(C(=O)C4CCCC4)[C@H]3CO)cc2)c1	4	-4	-3	4	5
CCNC(=S)NNC(=O)CC(C)C	-3	20	9.5*	-4	11
COc1ccccc1N1CCN(C(=O)c2ccc(-c3ccccc3)cc2)CC1	0	-17	3	0	-2
COc1ccc(C(=O)OCC(=O)Nc2ncc([N+](=O)[O-])s2)cc1OC	1	-2	1	6	-9
CCC(C(=O)Nc1cccc(OC)c1)n1nc(C)c2c(C)n(-c3ccccc3)nc2c1=O (stereo unspecified)	2	-1	1	8	-5
O=c1c(Cc2ccccc2)c(O)c2cccc3c4c(n1c23)CCCC4	1	-19*	-2	0	-1
CCC(C(=O)N1CCOCC1)n1nc(C)c2sc3ccccc3c2c1=O (stereo unspecified)	-6	8	0	30*	0
Cc1cc(C(=O)Nc2cccc3c2O[C@@H](CN(C)S(=O)(=O)c2ccc(Cl)cc2)[C@@H](C)CN([C@H](C)CO)C3=O)n(C)n1	0	-11	7	-4	-5
c1ccc(CCc2nc(-c3ccc(-n4cccc4)cc3)no2)cc1	6	-3	0	18*	1
Cc1ccc(-c2ccc3c(c2)O[C@@H](CN(C)Cc2ccccc2)[C@@H](C)CN([C@H](C)CO)S3(=O)=O)cc1	4	-1	1	-3	4
SMILES	ERAP1 inh	rRNA inh HTS	F508del corr	SIRT5 block	S100A4 MyoIIA
CN(C)Cc1ccccc1	0	6	1	nt	2
Cc1onc(-c2ccccc2)c1C(=O)NC(=S)NNC(=O)c1cc(-c2ccc(F)cc2)n[nH]1	6	-33*	5	-4	-3
CC1(C)CC(=O)c2cc(C(=O)NNc3ccccc3)c(=O)n(-c3ccccc3)c2C1	-7	4	-1	21*	-14
CCc1c(C)c2cc(Cl)c(O)c(CN(C)C)c2oc1=O	-102	-3	3	-190	-5
N#CC(CO)(Cc1ccc(OC(F)F)cc1)c1nc2ccccc2[nH]1 (stereo unspecified)	-4	-21*	nt	-2	3
O=C(COC(=O)/C=C/c1ccccc1Cl)NC(=O)Cc1ccccc1	-3	-10	nt	-2	0
CC(C)NC(=O)N1CCCN(c2nc3ccc(Cl)cc3s2)CC1	0	-24*	-2	-2	1
COc1ccccc1NCCC(=O)O	3	1	-3	-2	-6
CCOc1ccccc1NC(=O)COC(=O)CC(C)(C)CC1=NS(=O)(=O)c2ccccc2N1	-3	-1	-1	18*	-3
CCc1noc(C)c1C(=O)N1CCN(S(=O)(=O)c2ccccc2C(F)(F)F)CC1	0	-2	-1	-3	4
O=C1c2ccccc2-c2nc3ccccc3cc21	0	-15	3	-7	-10
COc1ccc(C2c3ccsc3CCN2C(=O)C(C)(C)C)cc1 (stereo unspecified)	-2	-47*	nt	1	-10
COc1ccccc1-c1ccc2c(c1)O[C@@H](CN(C)S(=O)(=O)c1ccccc1)[C@@H](C)CN([C@@H](C)CO)S2(=O)=O	4	-2	5	5	6
Cc1ccc(Nc2nc(=O)c3cccnc3s2)c(Br)c1	-1	-22*	4	-4	-1
Cc1ccc(S(=O)(=O)N2CCOCC2)cc1NC(=O)COC(=O)c1cccc(Cl)c1Cl	-4	-32*	-1	1	-3
O=C(CCCN1CCC(O)(c2cccc(C(F)(F)F)c2)CC1)c1ccc(F)cc1	-10	nt	8.3*	3	11
CN(Cc1ccccc1)C1=CC(=[N+]2CCCC2)CC(C)(C)C1	2	-33*	4	7	-2
C[C@@H]1CCCCO[C@H](CN(C)C(=O)NC2CCCCC2)[C@@H](C)CN([C@H](C)CO)C(=O)c2cc(NC(=O)Cc3ccccc3)ccc2O1	1	1	-2	2	4
C[C@H](CO)N1C[C@H](C)[C@@H](CN(C)CC2CCCCC2)Oc2c(NC(=O)CCCCCC(=O)Nc3ccccc3N)cccc2C1=O	-1	-11	1	19*	1
